Measurements as given in the EternaBench riboswitch data.

Test system: MS2 coat protein
Experiment: apparent Kd, MS2 coat protein; higher = weaker binding; RNA-MaP array; FMN 200 µM where present
Outline: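 Designs on Illumina sequencing-chip clusters, transcribed by stalled E. coli RNA polymerase, were exposed to SNAP-549-labelled MS2 coat protein in doubling steps from 0.7 or 1.5 nM up to 3 µM, without and then with constant ligand. The buffer held 100 mM Tris-HCl pH 7.5, 80 mM KCl, 4 mM MgCl2, BSA, DTT, yeast tRNA and Tween-20. Apparent Kd values are medians of filtered per-cluster binding-curve fits to green signal normalised to red-channel RNA signal and control-cluster median Fmax.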

[1] = designed as: ON switch for flavin mononucleotide, no ligand
[2] = ligand present: flavin mononucleotide, designed as: ON switch for flavin mononucleotide
[3] = designed as: OFF switch for flavin mononucleotide, no ligand
[4] = ligand present: flavin mononucleotide, designed as: OFF switch for flavin mononucleotide

Sequence | apparent Kd [1] [nM] | apparent Kd [2] [nM] | apparent Kd [3] [nM] | apparent Kd [4] [nM]
AAAGACAUGAGGAUCACCCAUGUCGGUAUAACUUAAGCGUCACAGGAUAUGUUACGAAAUUAUGGACAGAAGGGUGAGCUGUGG | 23.8 | 9.02 | – | –
UUGAUGUCAUCAGGAUAUAGUAUUUAAGACAUAUAUUUUUUCAAACAUGAGGAUCACCCAUGUCGCUAGAAGGGAUUAUAGAUU | – | – | 41 | 35.6
AAACAUGUCCGAGGAUAUCUGGAAACAUUUCCAAGAGAAGGCGGACAUGAGGAUCACCCAUGUCUCUCCUCAUCAAAUCCAAGA | – | – | 8 | 77.4
UUUAUGUCAGGAUAUGAGUAGUAGAACAAUAGUACUACUACUCAGAAGGGACAUGAGGAUCACCCAUGUUUCUC | – | – | 23.4 | 143
UUGGACGUCGUAGGGUAUGUAGGAUAUUCCUACAUGAGGAUCACCCAUGUUGACAUGGAAGAAGGACAGAAGGACGAUGUCCAU | 106 | 4.37 | – | –
UGGUACUAGGGAGGAUAUGGGAAGAUACAUGAGGAUCACCCAUGUUUACGAAUGCCGAGAGGCAACUAGAAGGCCCUAGUACCU | 315 | 19.5 | – | –
GGAUGACAAAGUCAUCCAAUACGAACAUGAGGAUCACCCAUGUAGGAUAUGCAACACAAAGUGUUGCAGAAGGACAUGUGUCUU | – | – | 30.4 | 136
AGUUGGCGAGGAUAUACAUGAGGAUCACCCAUGUGAGAGAUACUAGUGAGGUCGAUUGGUAGAAGGCGCUGACA | – | – | 132 | 106
AAGAGACAUCAGAAGGGAGCCCGCACGCGCGGCUCAGGAUAUGAGAUCUUAUGUAGUACGACAUGAGGAUCACCCAUGUCCGCG | 37.8 | 7.97 | – | –
CCGCAUAAGCAGGAUAUCGUAUCGGAAACGAUACGAGAAGGGUUAACAUGAGGAUCACCCAUGUUCCUUAACGG | – | – | 17.9 | 18.2
GGACGACACAUCUACAUGAGGAUCACCCAUGUCGAAAGACAUGAGGAUAUGCAUCCUAAUUGGAUGCAGAAGGCAUGGUCGUCC | 1210 | 70.3 | – | –
UCAUUGAUUGUGAGGAUAUCGAUGUGAUGGUUUGUCGAGAAGGCACAUGAGGAUCACCCAUGUUUGUUUGGGCU | – | – | 494 | 253
UCAUACUUUCGAGGAUAUCGGUUAACAUAUUAACGAGAAGGCGAUAUAUUGUUUAAUCUUAUAAACAUGAGGAUCACCCAUGUA | 33.9 | 25.4 | – | –
AAGGAGUCAGGAUAUGCUGCUCGUCACUUGCGUGAUGAGUAGCAGAAGGGACAUGAGGAUCACCCAUGUAAAAA | – | – | 56.9 | 55.8
GCCGAAAGUGUGAGGAUAUACCUAUGGAUACAUAGGUAGAAGGCACAUGAGGAUCACCCAUGUUCCUAAACGGC | – | – | 80.2 | 421
UGUCGGAGCAGAGGAUAUUACAUGAGGAUCACCCAUGUAUGAACCAAUAGCUGGAAAUAGCAAUGUAAGAAGGCUGCUCCGACA | – | – | 15.8 | 168
AUCUAAGAAUUAAUUGUGACUGACAGAAGGCAAUAGUAUGUGACCGACAUGAGGAUCACCCAUGUUGAGGAUAUGUCUUGCUAC | – | – | 7.02 | 22.4
CGAGGACAUGAGGAUCACCCAUGUAGCUACAAAACGCAGCGACAGGAUAUCCUCUGGUUCCCAUAGGAGAAGGGUCAAACCUUG | 29.4 | 47.3 | – | –
GCAUUGAUAACAGGAUAUAUGUAUCCUACAUGAGGAUCACCCAUGUAGGUGAUCAGCCGCGAUAAGUAGAAGGGUUAUCAAUGC | 18 | 13.7 | – | –
UGUUGUAUUACAGGAUAUCUAUUAUUUUUAUUUAGAGAAGGGUAUUCACAUGAGGAUCACCCAUGUAUAUACGAGGAAGAUGUG | 91.5 | 107 | – | –
UUGAUUAUACAAGGAUAUCAAUUGUAAUUGAGACUUACAUGAGGAUCACCCAUGUUAAUAUUUUUUGAGAAGGUGUAUUUUCAG | 27.2 | 25.4 | – | –

Sequence | apparent Kd [1] [nM] | apparent Kd [2] [nM] | apparent Kd [3] [nM] | apparent Kd [4] [nM]
AGGAAUUUGUAGAAGGACGACUAUUAAGAUUUCGUAGGAUAUACUAUUUACAUGAGGAUCACCCAUGUUUAAAUGGAACAAUGU | – | – | 8.06 | 11.1
GAGGACUGUGCAGGAUAUACAUGAGGAUCACCCAUGUAGGUCGGUUCGAAAGUAGAAGGGCACGAUUGUCGAUAGCACGCGUGA | – | – | 97.5 | 39.2
UGAACAAUGUAGAAGGCCCACAUUUAUAUGUAGGGAGGAUAUACAUGAGGAUCACCCAUGUAAAGAGCAAGAGGAUUUGACAGA | – | – | 9.49 | 17.6
GCGUGGUUCUAGAAGGUGCUAGCGAUAAGCUAGCAAGGAUAUAGACAUGAGGAUCACCCAUGUCUUUGUGAAAUCGACACACGC | – | – | 5.58 | 6.39
UUGGCAACGUAGAAGGGUGACAUGAGGAUCACCCAUGUGCCGAUAUUUCUCGAGAUAUGUCGGCCACAGGAUAUACGUGCGAAC | 107 | 120 | – | –
GGUCAGCUAGGAUAUACAUGAGGAUCACCCAUGUACUGACCCAUGCGGGAGUCCGCAUGUAGAAGGAGCAAAAU | – | – | 20.9 | 22.6
CCUCCACAUGAGGAUCACCCAUGUCAGGAUAUCGUGUGUGCGUUUUCGGUCUUUCGCGCGAGAAGGGACGACUG | – | – | 30.2 | 33
UCGAUAAGGAGAGGAUAUGGACAUGAGGAUCACCCAUGUACAUGGGAAUAUAUACUGAAUUUUUACUAGAAGGCUUACAUAAAU | – | – | 14.7 | 12.4
AACUGACAUGAGGAUCACCCAUGUCAGGAUAUGACUUCAAAAUAAAAAUAAAAUGAUGUCAGAAGGGACAUGAA | – | – | 13.3 | 12
UUUAUAUUCAGAGGAUAUUGAUGUUGUAUUUUACAAGAAGGCUGAUUGUUUUGUAAUGUUAUUAUACAUGAGGAUCACCCAUGU | 22.1 | 15.6 | – | –
AACAGCUCGUCAGGAUAUAUUAUCUUUUUAUGUAUUUAUGUACAUGAGGAUCACCCAUGUUGUUUGUAGAAGGGACGAGCUGAA | – | – | 30.4 | 26.5
CGCGAUGCGGUUGGCCCUGGGCGAGAGGAUAUGGGCAGCGAGACAUGAGGAUCACCCAUGUUUUCUCAGAAGGCUCGAGCAGGC | 181 | 17.1 | – | –
GUGUACAUUCGAGGAUAUCGGAGAGAGAUCAUUCGAGAAGGCGAUUCAUGAUGUAUUAUCCUGGACAUGAGGAUCACCCAUGUG | 109 | 74.6 | – | –
AAAAGGUCAGGAUAUACAAAAAAAAAAAAAAAAAAAAAAAAGUAGAAGGGACAUGAGGAUCACCCAUGUGAAAA | – | – | 86.1 | 74
AAAUUUUGUCAAGGAUAUGUAUAAAAGAUAAGAAAACAUGAGGAUCACCCAUGUAUAUGGUGGGAACAGAAGGUGAAUAAGUAA | – | – | 185 | 158
AUACUCAUGUAAGGAUAUGCAGCCGUUUCGGCUGCAGAAGGUACUAUAAUACAUGAGGAUCACCCAUGUCUAUAAAAUAAAGAC | 60.6 | 41.5 | – | –
AUUUUGUGAGGAUAUCAGGUGUGCUAGCGUACUGGUACAUCUGAGAAGGCACAUGAGGAUCACCCAUGUUUAUU | – | – | 26.6 | 60
AGCUGUGGCCGAGGAUAUCUAAUAAUCUCAACCGAAAUAUAAUCGGACAUGAGGAUCACCCAUGUAGAGAAGGCGGUCUCAGCA | – | – | 36.2 | 92.8
GGAAGACAUGAGGAUCACCCAUGUGGGAUUAUGGGAGGAUAUACAAAGACGAGAGUCAGAGUAGAAGGCCUAGGAU | 84.3 | 33.9 | – | –
GAGUGGCAAGGAUAUACAGUGGAGAGGAUGGCAAGAGGUGGACAUGAGGAUCACCCAUGUAGAAGGUGCAGAGA | – | – | 154 | 235
AGUAGGCAGUGAGGAUAUGUACUUGUAACGGUACAUGAGGAUCACCCAUGUGGUGGGAGUGGAGGACAGAAGGCACCGUUUGGG | 114 | 66.6 | – | –
